# Measured values as given in publication PMC7416082 (Journal of Inorganic Biochemistry, 2020).
# Legend:
# [1] = biological target: T1, human serum albumin (HSA) (Homo sapiens, UniProt P02768); assay: HSA competitive studies with site-markers warfarin and ibuprofen; assay type: binding; details: for HSA-binding constant K, marker: ibuprofen: presence of ibuprofen; for HSA-binding constant K, marker: warfarin: presence of warfarin
# [2] = biological target: T1, human serum albumin (HSA); assay: HSA tryptophan fluorescence quenching; assay type: binding; details: for K(HSA), SA-binding constant: Scatchard equation; for % relative fluorescence intensity (I/Io, %) of HSA remaining: λem 340 nm, % of the initial HSA fluorescence; for kq(HSA), SA-quenching constant: τo = 10^−8 s
# [3] = biological target: T2, bovine serum albumin (BSA) (Bos taurus, UniProt P02769); assay: BSA competitive studies with site-markers warfarin and ibuprofen; assay type: binding; details: for BSA-binding constant K, marker: ibuprofen: presence of ibuprofen; for BSA-binding constant K, marker: warfarin: presence of warfarin; for BSA binding site from competition with site-markers: change of K(BSA) with warfarin / ibuprofen
# T2 sequence (P02769 25-607): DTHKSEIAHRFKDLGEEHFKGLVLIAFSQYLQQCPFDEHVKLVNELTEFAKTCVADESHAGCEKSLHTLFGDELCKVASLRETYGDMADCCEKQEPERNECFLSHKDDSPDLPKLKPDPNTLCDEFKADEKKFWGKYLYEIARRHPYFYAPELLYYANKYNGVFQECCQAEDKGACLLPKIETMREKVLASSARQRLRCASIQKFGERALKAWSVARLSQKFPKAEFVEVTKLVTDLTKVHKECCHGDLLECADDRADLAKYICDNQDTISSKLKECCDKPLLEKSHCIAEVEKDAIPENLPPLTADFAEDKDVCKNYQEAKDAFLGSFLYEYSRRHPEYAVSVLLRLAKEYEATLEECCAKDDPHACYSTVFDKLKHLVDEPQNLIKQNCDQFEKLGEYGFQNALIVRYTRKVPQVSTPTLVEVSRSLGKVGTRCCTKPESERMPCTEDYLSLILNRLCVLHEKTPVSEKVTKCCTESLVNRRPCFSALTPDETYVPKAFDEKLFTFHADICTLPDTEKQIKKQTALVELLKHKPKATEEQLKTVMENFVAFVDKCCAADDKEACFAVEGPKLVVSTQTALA
# [4] = Solubility and stability of the isolated complexes; assay type: physicochemical
# [5] = biological target: T2, bovine serum albumin (BSA); assay: BSA tryptophan fluorescence quenching; assay type: binding; details: for K(BSA), SA-binding constant: Scatchard equation; for % relative fluorescence intensity (I/Io, %) of BSA remaining: λem 345 nm, % of the initial BSA fluorescence; for kq(BSA), SA-quenching constant: τo = 10^−8 s
# CT DNA = CT DNA binding studies by cyclic voltammetry; parameters: species or system calf; details: for Epa(f), anodic potential / Epc(f), cathodic potential / Epa(b), anodic potential / Epc(b), cathodic potential: Co(II)/Co(I) couple, DMSO/buffer; for Epa(f), anodic potential / Epc(f), cathodic potential: absence of CT DNA; for Epa(b), anodic potential / Epc(b), cathodic potential: presence of CT DNA; for Kr/Kox, ratio of equilibrium DNA-binding constants of reduced and oxidized form: Eq. S3; for ΔEpa = Epa(b) − Epa(f) / ΔEpc = Epc(b) − Epc(f): shift upon addition of CT DNA
# CT DNA-EB conjugate = assay: EB-displacement studies; assay type: binding, calf; details: for quenching constant kq (EB-DNA): τo = 23 ns
# Method in brief: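 CT DNA pre-bound with ethidium bromide in citrate/NaCl buffer, pH 7.0, at room temperature. Test compound was added from a DMSO stock (≤5% v/v DMSO final), and the decrease in EB-DNA emission at 592 nm was monitored. KSV was obtained by Stern-Volmer analysis. kq was calculated from KSV using a literature EB-DNA lifetime τo = 23 ns.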
# T1 sequence (P02768 25-609): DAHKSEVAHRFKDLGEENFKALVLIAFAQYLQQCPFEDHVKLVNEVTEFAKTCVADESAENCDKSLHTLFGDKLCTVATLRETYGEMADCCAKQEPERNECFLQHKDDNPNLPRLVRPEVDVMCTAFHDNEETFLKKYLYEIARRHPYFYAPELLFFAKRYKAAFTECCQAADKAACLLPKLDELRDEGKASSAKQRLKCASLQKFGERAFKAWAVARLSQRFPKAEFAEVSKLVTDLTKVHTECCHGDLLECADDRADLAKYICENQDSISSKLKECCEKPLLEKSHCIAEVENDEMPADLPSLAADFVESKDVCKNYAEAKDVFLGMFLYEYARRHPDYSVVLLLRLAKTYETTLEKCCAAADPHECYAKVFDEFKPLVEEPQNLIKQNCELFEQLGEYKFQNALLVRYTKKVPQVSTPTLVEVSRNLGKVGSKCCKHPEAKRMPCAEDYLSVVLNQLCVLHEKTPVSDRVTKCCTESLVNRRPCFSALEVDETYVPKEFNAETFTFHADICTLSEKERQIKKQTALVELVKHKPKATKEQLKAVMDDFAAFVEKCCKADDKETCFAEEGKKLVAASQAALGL
"HSA-binding constant K, no marker [1]","HSA-binding constant K, marker: ibuprofen [1]","HSA-binding constant K, marker: warfarin [1]","K(HSA), SA-binding constant [2]","% relative fluorescence intensity (I/Io, %) of HSA remaining [2] [%]","kq(HSA), SA-quenching constant [2]","BSA-binding constant K, no marker [3]","BSA-binding constant K, marker: ibuprofen [3]","BSA-binding constant K, marker: warfarin [3]",Solubility [4],"K(BSA), SA-binding constant [5]","% relative fluorescence intensity (I/Io, %) of BSA remaining [5] [%]","kq(BSA), SA-quenching constant [5]","Epa(f), anodic potential (CT DNA) [mV]","Epc(f), cathodic potential (CT DNA) [mV]","Epa(b), anodic potential (CT DNA) [mV]","Epc(b), cathodic potential (CT DNA) [mV]","Kr/Kox, ratio of equilibrium DNA-binding constants of reduced and oxidized form (CT DNA)",ΔEpa = Epa(b) − Epa(f) (CT DNA),ΔEpc = Epc(b) − Epc(f) (CT DNA),Substance,other results
7.06(±0.31) × 10^5 M^−1,2.72(±0.10) × 10^5 M^−1,4.18(±0.11) × 10^5 M^−1,7.06(±0.31) × 10^5 M^−1,28.8,9.01(±0.28) × 10^12 M^−1 s^−1,3.72(±0.12) × 10^5 M^−1,1.56(±0.08) × 10^5 M^−1,4.50(±0.24) × 10^5 M^−1,soluble in DMSO and DMF,3.72(±0.12) × 10^5 M^−1,33.5,1.04(±0.07) × 10^13 M^−1 s^−1,−495,−690,−480,−700,1.04,+15 mV,−10 mV,[Co(indo-O)2(H2O)2(μ-Cl)]n·n(MeOH·H2O) [complex 1],BSA binding site from competition with site-markers [3]: preference for the Sudlow's site 2 in subdomain IIIA; Stern-Volmer constant KSV (EB-DNA) (CT DNA-EB conjugate): 1.39(±0.05) × 10^5 M^−1; quenching constant kq (EB-DNA) (CT DNA-EB conjugate): 6.03(±0.23) × 10^12 M^−1 s^−1
1.20(±0.05) × 10^6 M^−1,3.42(±0.11) × 10^5 M^−1,5.72(±0.18) × 10^5 M^−1,7.37(±0.35) × 10^5 M^−1,21.2,1.83(±0.12) × 10^13 M^−1 s^−1,4.27(±0.22) × 10^5 M^−1,1.19(±0.05) × 10^5 M^−1,2.23(±0.08) × 10^5 M^−1,soluble in DMSO and DMF,4.27(±0.22) × 10^5 M^−1,26.5,1.37(±0.06) × 10^13 M^−1 s^−1,−440,−720,−500,−680,0.84,−60 mV,+40 mV,"[Co(indo-O,O′)2(phen)] [complex 4]",HSA binding site from competition with site-markers ([1]; change of K(HSA) with warfarin / ibuprofen): evident preference for the Sudlow's site 2 in subdomain IIIA; Stern-Volmer constant KSV (EB-DNA) (CT DNA-EB conjugate): 1.76(±0.04) × 10^5 M^−1; quenching constant kq (EB-DNA) (CT DNA-EB conjugate): 7.65(±0.17) × 10^12 M^−1 s^−1

Substance,"HSA-binding constant K, no marker [1]","HSA-binding constant K, marker: ibuprofen [1]","HSA-binding constant K, marker: warfarin [1]","K(HSA), SA-binding constant [2]","% relative fluorescence intensity (I/Io, %) of HSA remaining [2] [%]","kq(HSA), SA-quenching constant [2]","BSA-binding constant K, no marker [3]","BSA-binding constant K, marker: ibuprofen [3]","BSA-binding constant K, marker: warfarin [3]",Solubility [4],"K(BSA), SA-binding constant [5]","% relative fluorescence intensity (I/Io, %) of BSA remaining [5] [%]","kq(BSA), SA-quenching constant [5]","Epa(f), anodic potential (CT DNA) [mV]","Epc(f), cathodic potential (CT DNA) [mV]","Epa(b), anodic potential (CT DNA) [mV]","Epc(b), cathodic potential (CT DNA) [mV]","Kr/Kox, ratio of equilibrium DNA-binding constants of reduced and oxidized form (CT DNA)",ΔEpa = Epa(b) − Epa(f) (CT DNA),ΔEpc = Epc(b) − Epc(f) (CT DNA),other results
"[Co2(μ-indo-O,O′)2(indo-O)2(bipy)2(μ-H2O)]·3.3MeOH [complex 2]",8.82(±0.30) × 10^5 M^−1,1.41(±0.09) × 10^5 M^−1,4.62(±0.16) × 10^5 M^−1,1.20(±0.05) × 10^6 M^−1,5.1,8.49(±0.25) × 10^13 M^−1 s^−1,6.77(±0.26) × 10^5 M^−1,3.50(±0.13) × 10^5 M^−1,5.48(±0.13) × 10^5 M^−1,soluble in DMSO and DMF,6.77(±0.26) × 10^5 M^−1,7.2,7.14(±0.12) × 10^13 M^−1 s^−1,−475,−712,−520,−675,0.93,−45 mV,+37 mV,BSA binding site from competition with site-markers [3]: preference for the Sudlow's site 2 in subdomain IIIA; Stern-Volmer constant KSV (EB-DNA) (CT DNA-EB conjugate): 1.63(±0.05) × 10^5 M^−1; quenching constant kq (EB-DNA) (CT DNA-EB conjugate): 7.07(±0.20) × 10^12 M^−1 s^−1
